Ki data for 23 compounds are collected here from ChEMBL document CHEMBL1782030, “Polyethylene glycol-based homologated ligands for nicotinic acetylcholine receptors” (Bioorg Med Chem, 2008).

A short description of the test: Displacement of [3H]epibatidine from nAChR in rat cerebral cortex. In kind it is tissue-based. The method, boiled down: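 Rat cerebral cortex membranes used as receptor source; competition binding against the radioligand [3H]epibatidine. Ki values given as mean ± SEM of three experiments, each run in triplicate.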

SMILES strings stand for the structures.

Usually Ki stands for a measure of affinity in units of concentration, obtained from inhibition or displacement. The low end stands for a stronger hold on the target, the high end for a looser hold on the target. Compound `COCCOCCOCCOC(=O)NCC[N+](C)(C)C` gave an inhibition constant (Ki) of 70 µM.

`COCCOCCOCCOCC#Cc1cncc(OC[C@@H]2CCCN2C)c1` returned a Ki of 0.015 µM.

With `COCCOC(=O)N1CC[N+](C)(C)CC1`, the Ki stood at 3 µM.

For the compound `COC(=O)N1CC[N+](C)(C)CC1`, the inhibitory constant (Ki) worked out at 0.67 µM.

On to `COCCOCCOCCOCCOCCOCCOCC#Cc1cncc(OC[C@@H]2CCCN2C)c1`, for which the Ki was found to be 0.063 µM.

`COCC#Cc1cncc(OC[C@@H]2CCCN2C)c1` gave an inhibition constant Ki of 0.0047 µM.

Compound `COCCOCCOC(=O)NCC[N+](C)(C)C` returned a Ki of 32 µM.

Compound `COCCOCCOC(=O)N1CC[N+](C)(C)CC1` came in with an inhibitory constant (Ki) of 8.2 µM.

Take `COCCOCCOCCOCCOCCOC(=O)N1CC[N+](C)(C)CC1`: the Ki was determined as 38 µM.

Turning to `COCCOCCOCCOCCOC(=O)N1CC[N+](C)(C)CC1`, the Ki was found to be 26 µM.

The compound `COCCOCCOCCOCCOCCOCCOC(=O)NCC[N+](C)(C)C` yielded a Ki of 30 µM.

In turn, `CN1CCC[C@H]1COc1cncc(C#CCO)c1` showed an inhibition constant Ki of 0.0031 µM.

In the case of `COCCOCCOCCOCCOCCOC(=O)NCC[N+](C)(C)C`, the Ki turned out to be 190 µM.

Compound `COCCOCCOCCOC(=O)N1CC[N+](C)(C)CC1` displayed a Ki of 48 µM.

Compound `COC(=O)NCC[N+](C)(C)C` registered a Ki of 14 µM.

Regarding `CC(=O)N1CC[N+](C)(C)CC1` [ACETYLDIMETHYLPIPERAZINIUM IODIDE], the inhibition constant (Ki) was 3.6 µM.

In turn, `COCCOCCOCCOCCOCCOCC#Cc1cncc(OC[C@@H]2CCCN2C)c1` yielded an inhibitory constant (Ki) of 0.04 µM.

On to `COCCOCCOCC#Cc1cncc(OC[C@@H]2CCCN2C)c1`, for which the inhibitory constant (Ki) was 0.0075 µM.

`COCCOCC#Cc1cncc(OC[C@@H]2CCCN2C)c1` displayed an inhibition constant (Ki) of 0.015 µM.

The compound `COCCOC(=O)NCC[N+](C)(C)C` displayed an inhibition constant (Ki) of 54 µM.

In turn, `COCCOCCOCCOCCOC(=O)NCC[N+](C)(C)C` had an inhibitory constant (Ki) of 150 µM.

`COCCOCCOCCOCCOCCOCCOC(=O)N1CC[N+](C)(C)CC1` gave an inhibition constant Ki of 19 µM.

As to `COCCOCCOCCOCCOCC#Cc1cncc(OC[C@@H]2CCCN2C)c1`, the affinity, expressed as Ki, was 0.03 µM.
